Data from ChEMBL document CHEMBL3992529, “Total Syntheses and Biological Activities of Vinylamycin Analogues” (J Med Chem, 2017).
In brackets after ≈: the same amount, converted by molar mass. Counter-ions that a name gives are not always drawn. Activity calls are given as the source filed them. The calls are words filed in the database; no cut-off is given here.

What was measured:
MCF7 [1] = assay: Cytotoxicity against human MCF7 cells incubated for 72 hrs under normoxic condition by MTT assay; type: functional, cell-based; settings: MCF7, 72 h
In short: (§1)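 MCF-7 cells seeded at 2 × 10^4 cells/100 µL in duplicate and preincubated 24 h. Serial dilutions added, then 72 h at 20% O2 (normoxia) or 1% O2 (hypoxia, modular chamber). Viability by MTT under normoxia. Values are mean ± SD of three independent experiments.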

MCF7 [2] = assay: Cytotoxicity against human MCF7 cells incubated for 72 hrs under hypoxic condition by MTT assay; type: functional, cell-based; settings: MCF7, 72 h; in short: as §1
MCF7 [3] = assay: Selectivity index, ratio of IC50 for human MCF7 cells under hypoxic condition to IC50 for human MCF7 cells under normoxic condition; type: functional
In short: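 Index computed as IC50(hypoxia)/IC50(normoxia) in MCF-7 cells, each from a 72 h MTT assay at 1% or 20% O2.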

K562 [4] = assay: Cytotoxicity against human K562 cells measured after 72 hrs by MTT assay; type: functional, cell-based; settings: K562, 72 h
[5] = Stability of the compound at -20 degreeC incubated for one month; type: physicochemical; settings: 730.5 h
K562 [6] = assay: Potency index, ratio of vinylamycin IC50 to compound IC50 for human K562 cells; type: functional
Staphylococcus aureus = assay: Antibacterial activity against Staphylococcus aureus measured after 24 hrs by turbidimetric based microdilution method; type: functional
In short: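 S. aureus grown 18 h at 37 °C in MH broth, diluted 50-fold and regrown to OD600 0.8–1.0, then diluted ten-fold serially to about 1 × 10^4 CFU/mL. Compounds two-fold serially diluted, 64 to 0.0625 µg/mL. MIC read by visual turbidity after 24 h at 37 °C.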

[7] = Toxicity in wild-type zebrafish AB assessed as mortality at 4 ug/ml; set-up: species or system Danio rerio; settings: in vivo
In short: (§2)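 Wild-type AB zebrafish were randomly allocated to wells, 30 fish per well, and exposed to the test agent at a range of concentrations.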

[8] = Toxicity in wild-type zebrafish AB assessed as mortality at 0.8 ug/ml; set-up: species or system Danio rerio; settings: in vivo; in short: as §2
[9] = Toxicity in wild-type zebrafish AB assessed as mortality at 50 ug/ml; set-up: species or system Danio rerio; settings: in vivo; in short: as §2
[10] = Toxicity in wild-type zebrafish AB assessed as mortality at 20 ug/ml; set-up: species or system Danio rerio; settings: in vivo; in short: as §2
K562 [11] = assay: Cytotoxicity against CM-Dil-labeled human K562 cells xenografted in wild-type zebrafish AB assessed as cell growth inhibition at 50 ug/ml measured after 2 days by fluorescence microscopic method relative to control; type: functional
In short: (§3)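 Wild-type AB zebrafish at 2 dpf yolk-injected with about 200 CM-DiI-labelled K562 cells, held at 35 °C to 3 dpf. Single waterborne dose in 0.1% DMSO aqueous solution, 30 fish per well. Then 2 days at 35 °C. 10 fish imaged by fluorescence microscopy and tumour-cell fluorescence intensity compared with vehicle control.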

[12] = (§4) Toxicity in wild-type zebrafish AB assessed as mortality at 100 ug/ml; set-up: species or system Danio rerio; settings: AB wild-type, in vivo; in short: as §2
K562 [13] = assay: Induction of apoptosis in human K562 cells at 5 to 15 uM measured after 24 to 48 hrs by Annexin V-FITC/propidium iodide staining based flow cytometry; type: functional, cell-based
In short: (§5)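 K562 cells seeded at 1 × 10^5 per well and treated 24 h and 48 h. Cells washed in PBS, resuspended in binding buffer, stained in the dark with annexin V-FITC and PI for 15 min, then analysed by flow cytometry within 1 h. Values are mean ± SD of three independent experiments.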

[14] = Half life in Sprague-Dawley rat plasma at 1 mg/ml by HPLC analysis; type: ADME, cell-free
In short: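 SD rat plasma diluted to 50% in water, prewarmed to 37 °C. 40 µL of a 1 mg/mL ACN stock added per 1 mL plasma. Samples taken at 0–1440 min, proteins precipitated with ACN containing internal standard, centrifuged. Supernatant quantified by C18 HPLC using the internal standard method.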

K562 [15] = assay: Cytotoxicity against CM-Dil-labeled human K562 cells xenografted in wild-type zebrafish AB assessed as cell growth inhibition at 5.6 ug/ml measured after 2 days by fluorescence microscopic method relative to control; type: functional; in short: as §3
K562 [16] = assay: Cytotoxicity against CM-Dil-labeled human K562 cells xenografted in wild-type zebrafish AB assessed as cell growth inhibition at 16.7 ug/ml measured after 2 days by fluorescence microscopic method relative to control; type: functional; in short: as §3
K562 [17] = assay: Induction of apoptosis in human K562 cells at 0.5 to 2 uM measured after 24 to 48 hrs by Annexin V-FITC/propidium iodide staining based flow cytometry; type: functional, cell-based; in short: as §5
Danio rerio = species: Danio rerio; assay: as §4; settings: in vivo; in short: as §2
[18] = Stability of the compound at -20 degreeC incubated for 3 days; type: physicochemical; settings: 72 h

SMILES | IC50 (MCF7 [1]) | IC50 (MCF7 [2]) | Ratio IC50 (MCF7 [3]) | IC50 (K562 [4]) | Stability [5] | also measured
C=C1/C=C/C(=O)N(C)CC(=O)N[C@@H]([C@H](O)C(=O)OC)C(=O)O[C@@H]([C@H](C)CCCCCCCCCCCC(C)C)[C@H](C)C(=O)N1 | 0.32 µM | 0.12 µM | 0.38 |  |  | 
C=C1/C=C/C(=O)N[C@H](C)C(=O)N[C@@H](C(C)C)C(=O)O[C@@H]([C@H](C)CCCCCC)[C@H](CCOC(=O)CCCCCCCCCCCCCCCCC)C(=O)N1 |  |  |  | > 50 µM | Stable | 
C=C1/C=C/C(=O)N[C@@H](C)C(=O)N[C@H](C(C)C)C(=O)O[C@H]([C@H](C)CCCCCC)[C@@H](CCO[Si](c2ccccc2)(c2ccccc2)C(C)(C)C)C(=O)N1 | 2.98 µM | 2.69 µM | 0.9 | 1.78 µM | Stable | Ratio IC50 (K562 [6]): 3
C=C1/C=C/C(=O)N[C@H](C)C(=O)N[C@@H](C(C)C)C(=O)O[C@@H]([C@H](C)CCCCCC)[C@H](CCOCc2ccc(OC)cc2)C(=O)N1 |  |  |  | 2.49 µM | Stable | 
C=C1/C=C/C(=O)N[C@H](C)C(=O)N[C@@H](C(C)C)C(=O)O[C@@H]([C@H](C)CCCCCC)[C@H](CCOC(=O)OC(C)(C)C)C(=O)N1 |  |  |  | 5.43 µM | Stable | 
Nc1ccn([C@@H]2O[C@H](CO)[C@@H](O)C2(F)F)c(=O)n1 [GEMCITABINE] | 0.57 µM | 8.9 µM | 15.6 |  |  | 
C=C1/C=C/C(=O)N[C@@H](C)C(=O)N[C@H](C(C)C)C(=O)O[C@H]([C@@H](C)CCC)[C@@H](CCO)C(=O)N1 | > 20 µM | > 20 µM |  | > 50 µM |  | 
C=C1/C=C/C(=O)N[C@@H](C)C(=O)N[C@H](C(C)C)C(=O)O[C@H]([C@@H](C)CCCCCC)[C@@H](CCO[Si](c2ccccc2)(c2ccccc2)C(C)(C)C)C(=O)N1 | 5.11 µM | 7.02 µM | 1.37 | 1.27 µM | Stable | Ratio IC50 (K562 [6]): 4
Cc1ccc(NC(=O)c2ccc(CN3CCN(C)CC3)cc2)cc1Nc1nccc(-c2cccnc2)n1 [IMATINIB MESYLATE] |  |  |  | 0.31 µM |  | 
O=C(O)c1cn(C2CC2)c2cc(N3CCNCC3)c(F)cc2c1=O [CIPROFLOXACIN] |  |  |  |  |  | MIC (Staphylococcus aureus): 0.5 µg/mL (≈ 1.51 µM)
C=C1/C=C/C(=O)N[C@H](C)C(=O)N[C@@H](C(C)C)C(=O)O[C@@H]([C@H](C)CCCCCC)[C@H](CCOC(=O)[C@H](Cc2ccccc2)NC(=O)OC(C)(C)C)C(=O)N1 |  |  |  | 5.95 µM | Stable | 
C=C1/C=C/C(=O)NC(C)C(=O)NC(C(C)C)C(=O)O[C@@H]([C@H](C)CCCCCC)[C@H](CCOCc2ccccc2)C(=O)N1 (single isomer, unassigned) |  |  |  | 3.06 µM | Stable | 
Cc1ccc(NC(=O)c2ccc(CN3CCN(C)CC3)cc2)cc1Nc1nccc(-c2cccnc2)n1 [IMATINIB] |  |  |  |  |  | mortality at 4 ug/ml [7]: 0%; mortality at 0.8 ug/ml [8]: 0%; mortality at 50 ug/ml [9]: 0%; mortality at 20 ug/ml [10]: 0%; growth inhibition (GI) (K562 [11]): 71%; mortality at 100 ug/ml [12]: 100%
C#CCCCCCCCCC(=O)OCC[C@@H]1C(=O)N[C@@H](CO)/C=C/C(=O)N[C@H](C)C(=O)N[C@@H](C(C)C)C(=O)O[C@H]1[C@H](C)CCCCCC |  |  |  | 17.9 µM | Stable | 
C=C1/C=C/C(=O)N[C@@H](C)C(=O)N[C@H](C(C)C)C(=O)O[C@@H]([C@H](C)CCCCCC)[C@H](CCOCc2ccc(OC)cc2)C(=O)N1 | 10.1 µM | 7.98 µM | 0.79 | 4.6 µM | Stable | 
C#CCCCCCCCCC(=O)OCC[C@@H]1C(=O)NC(=C)/C=C/C(=O)N[C@H](C)C(=O)N[C@@H](C(C)C)C(=O)O[C@H]1[C@H](C)CCCCCC |  |  |  | 4.41 µM | Stable | MIC (Staphylococcus aureus): > 64 µg/mL; Activity (K562 [13]): Active
C#CCCCC(=O)OCC[C@@H]1C(=O)NC(=C)/C=C/C(=O)N[C@H](C)C(=O)N[C@@H](C(C)C)C(=O)O[C@H]1[C@H](C)CCCCCC |  |  |  | 8 µM | Stable | 
C=C1/C=C/C(=O)N[C@H](C)C(=O)N[C@@H](C(C)C)C(=O)O[C@@H]([C@H](C)CCCCCC)[C@H](CCOC(=O)C23CC4CC(CC(C4)C2)C3)C(=O)N1 |  |  |  | 7.72 µM | Stable | 
C=C1/C=C/C(=O)N[C@@H](C)C(=O)N[C@H](C(C)C)C(=O)O[C@@H]([C@H](C)CCCCCC)[C@H](CCO[Si](c2ccccc2)(c2ccccc2)C(C)(C)C)C(=O)N1 | 3.75 µM | 2.93 µM | 0.78 | 0.88 µM | Stable | 
C=C1/C=C/C(=O)N(C)CC(=O)N[C@@H](C(C)C)C(=O)O[C@@H]([C@H](C)CCCCCC)[C@H](CCO[Si](c2ccccc2)(c2ccccc2)C(C)(C)C)C(=O)N1 |  |  |  | 0.4 µM | Stable | MIC (Staphylococcus aureus): > 64 µg/mL; half-life at 1 mg/ml [14]: 20.1 h
C=C1/C=C/C(=O)N[C@H](C)C(=O)N[C@@H](C(C)C)C(=O)O[C@@H]([C@H](C)CCCCCC)[C@H](CCO[Si](c2ccccc2)(c2ccccc2)C(C)(C)C)C(=O)N1 | 6.26 µM | 6.81 µM | 1.09 | 0.64 µM | Stable | mortality at 4 ug/ml [7]: 0%; growth inhibition (GI) (K562 [15]): 66%; growth inhibition (GI) (K562 [16]): 70%; MIC (Staphylococcus aureus): > 64 µg/mL; Activity (K562 [17]): Active; mortality at 0.8 ug/ml [8]: 0%; mortality at 50 ug/ml [9]: 0%; mortality at 20 ug/ml [10]: 0%; growth inhibition (GI) (K562 [11]): 75%; half-life at 1 mg/ml [14]: 14.3 h; mortality (Danio rerio): Nd(Insoluble)
C=C1/C=C/C(=O)N[C@@H](C)C(=O)N[C@H](C(C)C)C(=O)O[C@H]([C@@H](C)CCCCCC)[C@@H](CCO)C(=O)N1 | 12.3 µM | 9.17 µM | 0.74 | 4.86 µM |  | MIC (Staphylococcus aureus): 8 µg/mL (≈ 16.2 µM); Stability [18]: Unstable; half-life at 1 mg/ml [14]: 0.54 h
C=C1/C=C/C(=O)N[C@H](C)C(=O)N[C@@H](C(C)C)C(=O)O[C@@H]([C@H](C)CCCCCC)[C@H](CCOC(=O)CP(=O)(OCC)OCC)C(=O)N1 |  |  |  | 7.9 µM | Stable | 
C=C1/C=C/C(=O)N[C@H](C)C(=O)N[C@@H](C(C)C)C(=O)O[C@@H]([C@H](C)CCCCCC)[C@H](CCOC(=O)CC(c2ccccc2)(c2ccccc2)c2ccccc2)C(=O)N1 |  |  |  | 3.79 µM | Stable | 
CCCCCC[C@@H](C)[C@@H]1OC(=O)[C@H](C(C)C)NC(=O)[C@@H](C)NC(=O)/C=C/[C@H](CO)NC(=O)[C@H]1CCOCc1ccc(OC)cc1 |  |  |  | 21.4 µM | Stable | 
CCCCCC[C@@H](C)[C@@H]1OC(=O)[C@H](C(C)C)NC(=O)[C@@H](C)NC(=O)/C=C/[C@H](CO)NC(=O)[C@H]1CCOCc1ccccc1 |  |  |  | 33.6 µM | Stable | 
C=C1/C=C/C(=O)N(C)CC(=O)N[C@@H]([C@H](O)C(N)=O)C(=O)O[C@@H]([C@H](C)CCCCCCCCCCCC(C)C)[C@H](C)C(=O)N1 | 0.3 µM | 0.08 µM | 0.27 |  |  | 
C=C1/C=C/C(=O)N[C@@H](C)C(=O)N[C@H](C(C)C)C(=O)OC([C@@H](C)CCC)[C@@H](CCOCc2ccc(OC)cc2)C(=O)N1 (single isomer, unassigned) |  |  |  | 13.7 µM | Stable | 
C=C1/C=C/C(=O)NCC(=O)N[C@@H](C(C)C)C(=O)O[C@@H]([C@H](C)CCCCCC)[C@H](CCO[Si](c2ccccc2)(c2ccccc2)C(C)(C)C)C(=O)N1 | 3.49 µM | 4.69 µM | 1.34 | 2.31 µM | Stable | Ratio IC50 (K562 [6]): 2
